Out of some 300,000 compounds screened, about 120 (0.04%) were called active. Many of the other results were omitted from the sample, so actives are more common in it than they were. Values without a mark were called inactive.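 The calls were made as follows: active = more than half of replicate wells score below -50%, meaning over 50% inhibition versus plate controls; inconclusive = some replicates but at most half score below -50%; inactive = no replicate scores below -50%.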
Biological target: Glycogen synthase kinase-3 beta (Homo sapiens) (UniProt P49841)
Assay: blockers of GSK3B enzyme activity – biochemical, cell-free homogeneous, HTS, primary screen (AID 2097);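 also: 0% = median DMSO wells and -100% = median GW8510 positive control wells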
Conditions: GST-GSK3beta kinase, ADP-Glo luminescence, 60 min; at 10 µM; hits give low values
Method in brief: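 Assay system: GST-fused GSK3beta enzyme, cell-free / Medium: Tris pH 7.5 buffer with MgCl2, DTT, BSA, heparin / Also added: peptide substrate plus 25 µM ATP (final) / Compound: 10 µM single point / Timing: kinase reaction with compound 60 min at room temperature / Detection: ADP-Glo luminescence / Benchmarks: DMSO neutral wells and GW8510 at 20 µM as positive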

Sequence of Glycogen synthase kinase-3 beta (Homo sapiens) (P49841 whole entry, looked up): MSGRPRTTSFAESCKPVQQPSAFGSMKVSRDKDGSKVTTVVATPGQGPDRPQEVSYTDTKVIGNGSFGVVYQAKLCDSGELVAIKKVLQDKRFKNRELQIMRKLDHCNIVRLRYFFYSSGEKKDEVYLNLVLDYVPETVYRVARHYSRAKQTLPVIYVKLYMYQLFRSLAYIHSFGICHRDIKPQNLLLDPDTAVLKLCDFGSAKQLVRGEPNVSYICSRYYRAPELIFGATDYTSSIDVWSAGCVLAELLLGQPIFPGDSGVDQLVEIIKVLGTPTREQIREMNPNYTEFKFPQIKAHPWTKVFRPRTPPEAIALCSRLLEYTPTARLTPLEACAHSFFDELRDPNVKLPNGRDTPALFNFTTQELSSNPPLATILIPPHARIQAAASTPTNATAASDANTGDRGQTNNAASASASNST

SMILES | activity score (negative = inhibition)
CSCCNCc1cn(-c2ccc(F)cc2F)nc1-c1ccccc1C | 6.14%
Cc1ccc(C(=O)NC2CCN(C(=O)Nc3ccccc3Cl)CC2)cc1 | 2.37%
CSC1=NC2(C)CCCCC2C12C=CC(=O)C=C2 (centres undefined) | 2.87%
CCCc1ccc(OCC(O)CN2CCN(C(=O)OCC)CC2)cc1 (centres undefined) | 4.1%
COc1ccccc1C(=O)N(C1=NC(C)CS1)c1ccc(Cl)cc1 (centres undefined) | 6.2%
O=C(NCCNc1ccc([N+](=O)[O-])cc1Cl)c1ccccc1F | -5.43%
COC(C[C@H](O)CC(=O)[C@@H](C)OCc1ccccc1)OC | -8.84%
C=C(C)C(=O)O[C@H]1C/C(C)=C\C(=O)/C=C(\C)[C@H](O)[C@@H]2OC(=O)C(=C)[C@@H]21 | 2.58%
CCCCC1S/C(=N/N=C/c2cccs2)NC1=O (centres undefined) | 0.416%
C=CCc1cccc(/C=N/NC(=O)COc2ccc(-n3cnnn3)cc2)c1O | -4.1%
COc1nc(Oc2ccc(=O)n(C)n2)nc(N(C)C)n1 | 0.382%
O=C(NCc1ccco1)/C(=C\c1cccc([N+](=O)[O-])c1)NC(=O)c1ccco1 | -2.64%
COc1ccc(CNS(=O)(=O)c2cc3c4c(c2)CCN4C(=O)CC3)cc1 | 0.199%
O=C(CCN1C(=O)C2C3C=CC(C3)C2C1=O)Oc1ccc2ccccc2c1 (centres undefined) | 1.85%
CC1CC2=C(CC1/C=N/NC(N)=S)C(C)(C)CCC2 (centres undefined) | -1.32%
CC1CN(c2nc(Nc3ccccc3)nc(N)c2[N+](=O)[O-])CC(C)O1 (centres undefined) | -27.9%
COc1cc(/C=N\Nc2ccc([N+](=O)[O-])cn2)ccc1OCC(=O)O | -70.1% (active)
C/C(CC(=O)NCc1ccc(Cl)cc1)=N\NC(=O)COc1ccc(C)cc1Br | -2.78%
COc1ccc(C)cc1Nc1n[n+](-c2ccccc2)c(-c2cccc(Cl)c2Cl)s1 | 1.38%
COc1ccc(S(=O)(=O)NCCCCOc2ccc(Cl)cc2)cc1 | -0.131%
COc1ccccc1N(C)C(=O)c1cc(S(=O)(=O)N2CCc3ccccc32)cn1C | 0.131%
CCc1cccc(NC(=S)N(CCN(C)C)C2CCN(C(C)C)CC2)c1 | 1.7%

SMILES | activity score (negative = inhibition)
CCN(CC)S(=O)(=O)c1ccc2c3c(cccc13)C(=O)S2 | -2.37%
CCc1noc(C)c1C(=O)N1CCCSC1=Nc1ccccc1OC | 3.72%
COc1ccccc1NC(=O)CCC(=O)N1CC(C)Oc2ccc(C)cc21 (centres undefined) | -0.0566%
CN1CCN(S(=O)(=O)c2ccc(Nc3ccc(F)cc3)nc2)CC1 | 2.53%
COc1ccc(C(=O)NC(C)Cn2nc(C)cc2C)cc1OC1CCN(C(C)=O)CC1 (centres undefined) | -1.16%
CCN(CC(=O)Nc1ccccc1C(F)(F)F)C(=O)CSCc1c(C)noc1C | -1.14%
Cc1c(CCC(=O)N[C@@H](CC(C)C)C(=O)O)c(=O)oc2c(C)c3oc4c(c3cc12)CCCC4 | -23.5%
COC(=O)c1c(C(=O)OC)c(-c2cccc(C)c2)n2c1CS(=O)C2 (centres undefined) | -0.0395%
COc1ccc(Cl)cc1NC(=O)CN(C)C(=O)CCCc1c[nH]c2ccccc12 | -0.853%
Nc1cccnc1Sc1ccccc1 | -4.02%
CC(=O)Nc1cccc(C(=O)OCC(=O)c2ccc3c(c2)OCO3)c1 | 0.7%
COC(=O)c1ccc(CNC(=O)C2CCC(=O)N(Cc3cccc(F)c3)C2)cc1 (centres undefined) | -6.3%
O=C1NC(Nc2nc3ccccc3s2)(C(F)(F)F)C(=O)N1C1CCCCC1 (centres undefined) | -3.19%
O=C(C1CC1)N1N=C2CCCCC2C1(O)C(F)(F)F (centres undefined) | -1.66%
Nc1nc(CC(=O)CSc2ccc(Cl)cc2)nc(Nc2ccc(F)cc2)n1 | 0.55%
CCc1nn(CCCC(=O)Nc2ccc(C)cc2C)c(=O)c2cc3occc3n12 | 2.31%
O=C(N/N=C/c1cccc(O)c1)c1cc2c(ccc3ccccc32)o1 | -3.92%
Cc1csc(NC(=O)CSc2nc(=O)cc(N)n2-c2ccc(F)cc2)n1 | 1.17%
COc1ccc(NC(=O)C2CCC(CNS(=O)(=O)c3csc(C(N)=O)c3)CC2)cc1OC (centres undefined) | 2.83%
CCOc1ccccc1C(=O)NC1CC2CCCC(C1)N2Cc1ccccc1 (centres undefined) | 1.55%
Cc1ccc(C2=NN(C)c3nc4ccccc4n3C2)cc1 | 1.54%
C=CCn1cc(C(=O)NCc2ccc(Cl)cc2)c(=O)c2cc(S(=O)(=O)N(CC)CC)ccc21 | 4.27%

Source: PubChem BioAssay AID2097 (Broad Institute, 2009)
